Test results as given in ChEMBL document CHEMBL1139826, “Synthesis, biological activity, and SAR of antimycobacterial 2- and 8-substituted 6-(2-furyl)-9-(p-methoxybenzyl)purines” (Bioorg Med Chem, 2007).
In brackets after ≈: the same amount, converted by molar mass.

Columns and labels:
[1] = Selectivity index, ratio of IC50 for Vero cells to MIC of Mycobacterium tuberculosis H37Rv; format: functional
[2] = tested on: Mycobacterium tuberculosis; experiment: Antimicrobial activity against Mycobacterial tuberculosis ATCC 27294 at […]; format: functional
Escherichia coli = experiment: Antimicrobial activity against Escherichia coli ATCC 25922; format: functional
Staphylococcus aureus = experiment: Antimicrobial activity against Staphylococcus aureus ATCC 25923; format: functional
Vero = experiment: Cytotoxicity against Vero cells; format: cell-based; conditions: Chlorocebus sabaeus
Summary of the method: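 IC50 was measured in VERO mammalian cells, and only for compounds that met the M. tuberculosis MIC cutoff for follow-up. A selectivity index was then calculated as the VERO IC50 divided by the Mtb MIC.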

| SMILES | Ratio [1] | inhibition at […] [2] | further results |
| --- | --- | --- | --- |
| COc1ccc(Cn2cnc3c(-c4ccco4)ncnc32)cc1 | >40 µg/mL |  |  |
| COc1ccc(Cn2cnc3c(-c4ccco4)nc(N(C)C)nc32)cc1 |  | 34% |  |
| COc1ccc(Cn2cnc3c(-c4ccco4)nc(Oc4ccccc4)nc32)cc1 |  | 72% |  |
| COc1ccc(Cn2cnc3c(-c4ccco4)nc(Cl)nc32)cc1 | >26 µg/mL |  | MIC (Escherichia coli): > 32 µg/mL; MIC (Staphylococcus aureus): > 32 µg/mL |
| COc1ccc(Cn2cnc3c(-c4ccco4)nc(SC)nc32)cc1 | 3.9 µg/mL |  | IC50 (Vero): 3.05 µg/mL (≈ 8.65 µM) |
